# Assay results reported in PubChem BioAssay.
# Calls of active or inactive are those of the source.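 How the source made its calls, unless noted: active means viability at or below 10% of carrier control in both of two separate runs; inconclusive means viability at or below 10% in only one of the two runs; inactive means the rest.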
# Legend:
# [1] = Her2 expression decrease, cell viability multiplex – SKBR3 breast tumor cells, AlphaScreen, ATP viability, primary screen (AID 461;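 active means Her2 level under about 52% in both replicate screens, with viability over 70% of control, limit read from the data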;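 on Her2 level: lower value means less Her2 protein in the cells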;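 on viability: percent of carrier control wells set as 100% viability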); details: SKBR3 Her2 protein level, 18-24 h, measured here: SKBR3 viability, ATP luminescence, at 10 µM
# [2] = target: Receptor tyrosine-protein kinase erbB-2 (Homo sapiens) (UniProt P04626); experiment: as above; details: 18-24 h, at 10 µM, stronger effect = lower value
# Receptor tyrosine-protein kinase erbB-2 (Homo sapiens), sequence (P04626 whole entry, looked up): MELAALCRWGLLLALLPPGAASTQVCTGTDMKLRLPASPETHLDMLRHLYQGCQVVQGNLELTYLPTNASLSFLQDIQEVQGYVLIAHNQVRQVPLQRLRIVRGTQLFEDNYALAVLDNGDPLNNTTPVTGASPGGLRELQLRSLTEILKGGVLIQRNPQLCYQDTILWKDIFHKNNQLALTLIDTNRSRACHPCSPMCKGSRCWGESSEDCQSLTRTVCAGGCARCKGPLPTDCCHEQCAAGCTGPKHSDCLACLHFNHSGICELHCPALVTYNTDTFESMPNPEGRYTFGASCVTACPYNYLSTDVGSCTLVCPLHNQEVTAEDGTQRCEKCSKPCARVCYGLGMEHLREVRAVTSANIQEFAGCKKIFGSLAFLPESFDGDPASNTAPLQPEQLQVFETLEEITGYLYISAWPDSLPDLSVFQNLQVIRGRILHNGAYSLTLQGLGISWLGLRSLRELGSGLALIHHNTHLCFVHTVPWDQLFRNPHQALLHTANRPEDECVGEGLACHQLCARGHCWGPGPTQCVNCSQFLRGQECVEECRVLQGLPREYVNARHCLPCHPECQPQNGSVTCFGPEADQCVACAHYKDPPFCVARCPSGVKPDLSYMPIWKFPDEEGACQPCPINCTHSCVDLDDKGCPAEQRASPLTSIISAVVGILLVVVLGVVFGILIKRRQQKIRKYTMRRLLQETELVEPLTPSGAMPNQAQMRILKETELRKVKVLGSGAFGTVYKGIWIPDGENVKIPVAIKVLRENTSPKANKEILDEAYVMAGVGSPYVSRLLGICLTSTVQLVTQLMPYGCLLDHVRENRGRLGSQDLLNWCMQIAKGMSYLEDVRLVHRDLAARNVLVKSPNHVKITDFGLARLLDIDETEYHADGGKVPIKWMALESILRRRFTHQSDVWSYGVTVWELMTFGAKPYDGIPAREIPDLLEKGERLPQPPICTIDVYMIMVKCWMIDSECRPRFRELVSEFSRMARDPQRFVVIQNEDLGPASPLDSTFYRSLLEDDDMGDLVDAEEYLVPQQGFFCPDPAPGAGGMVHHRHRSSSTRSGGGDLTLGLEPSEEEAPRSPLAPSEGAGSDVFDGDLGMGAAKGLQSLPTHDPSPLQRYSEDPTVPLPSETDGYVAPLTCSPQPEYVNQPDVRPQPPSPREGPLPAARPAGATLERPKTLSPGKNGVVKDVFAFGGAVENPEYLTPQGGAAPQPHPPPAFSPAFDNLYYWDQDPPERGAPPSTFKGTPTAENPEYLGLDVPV
# [3] = reduced viability of SK-BR-3 breast cancer cells – cell-based, 24 h, human, pilot screen (AID 572); details: SK-BR-3 viability, CellTiter-Glo luminescence, at 10 µM, stronger effect = lower value;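 further: compound exposure lasted between 18 and 24 h rather than exactly 24 h; 100% = carrier-treated control wells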
# [4] = HUVEC growth inhibition – cell-based, human, primary screen (AID 575;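 active means viability at or below 30% in both replicate assays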;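 further: 100% = median of untreated cell wells with 0.1% DMSO on each plate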); details: HUVEC proliferation, CellTiter-Glo luminescence, 72 h; at 10 µM; stronger effect = lower value
# Outline: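 System: primary human umbilical vein endothelial cells; Quantity: 1250 endothelial cells in each well; Buffer or medium: supplemented EBM, 2% fetal bovine serum; Doses: one dose, 10 µM final, 0.1% DMSO; Incubation: 72 h compound incubation; Technique: ATP-based CellTiter-Glo luminescent read; Evaluation: percent of median DMSO-control luminescence; Controls: vehicle and MePR control wells.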
# [5] = H69AR cell proliferation blockers – human, duplicate replicates, primary screen (AID 580;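 active means viability at or under a set limit in both replicates, limit being median viability minus 3 SD, cut at about 48% in these data, passing the limit was not always enough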;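 further: 100% = mean luminescence of untreated wells and 0% = no signal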); details: H69AR lung tumor cells viability, ATP luminescence, 72 h; at 10 µM; stronger effect = lower value
# [6] = MRP1 drug-resistance reversers in H69AR cells – cell-based, doxorubicin co-treatment, pilot screen (AID 601;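 active means viability loss from added drug above about 55%, and viability with drug at most 40%, in both replicates, limit read from the data, passing the limit was not always enough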); details: CellTiter-Glo, 72 h, at 10 µM; for differential viability (reversal): stronger effect = higher value
# [7] = yeast transport mutant growth inhibition pilot in 384-well plates, post-Golgi transport modulator project (AID 636; in the data active means inhibition above about 31%); details: absorbance 615 nm, about 18 h, stronger effect = higher value
# [8] = growth suppression of yeast trafficking mutant, preliminary HTS, modulators of trafficking downstream of Golgi apparatus project, 1536-format plate, OD 615 nm (AID 637; in the data active means inhibition above about 30%); details: yeast transport mutant growth, absorbance 615 nm, 18 h; stronger effect = higher value
# [9] = H69AR cells + 2 uM doxorubicin, measured here: viability with 2 uM doxorubicin, stronger effect = lower value
# [10] = H69AR cells, compound alone cytotoxicity
SMILES,viability [1] [%],Her2 level [2],viability [3],viability [4],viability [5],differential viability (reversal) ([6]; H69AR cells + 2 uM doxorubicin),"viability [6, 9] [%]","viability [6, 10] [%]",inhibition [7],inhibition [8]
CS(=O)(=O)N(CC(=O)O)c1cccc(Cl)c1,95,120% (inactive),95% (inactive),115% (inactive),95.7% (inactive),-0.88% (inactive),96.6,95.7,2.11% (inactive),2.95% (inactive)
COc1ccc(Br)cc1C(=O)Nc1nnn(C)n1,81.5,106% (inactive),81.5% (inactive),106% (inactive),104% (inactive),10.9% (inactive),93.2,104,3.95% (inactive),30.5% (active)
CC(C)OC(=O)CSc1nc2cccnc2n1C1CCCCC1,124,93.5% (inactive),124% (inactive),112% (inactive),95.3% (inactive),5.92% (inactive),89.4,95.3,-5.33% (inactive),3.44% (inactive)
CN(C)C=Nc1nonc1N,110,106% (inactive),110% (inactive),95.3% (inactive),94.1% (inactive),2.63% (inactive),91.4,94.1,-5.53% (inactive),1.97% (inactive)
CCc1cc(=O)oc2cc(OC(C)=O)cc(OC(C)=O)c12,116,74% (inactive),116% (inactive),76.8% (inactive),95.1% (inactive),-9.96% (inactive),105,95.1,-7.37% (inactive),-5.5% (inactive)
CCOC(=O)Nc1ccc(OC)cc1S(=O)(=O)N1CCCCC1,88.5,93% (inactive),88.5% (inactive),112% (inactive),99% (inactive),17.7% (inactive),81.3,99,-1.84% (inactive),-1.8% (inactive)
CCOCCn1cnc2sc(C(=O)Nc3nc(C)c(C(=O)OCC)s3)c(C)c2c1=O,110,81% (inactive),110% (inactive),75.7% (inactive),78% (inactive),-14.5% (inactive),92.5,78,-1.18% (inactive),-2.42% (inactive)
O=C1OC2(c3ccccc3)C3CCCC2C13,100,120% (inactive),100% (inactive),97.3% (inactive),100% (inactive),7.76% (inactive),92.4,100,-6.44% (inactive),5.87% (inactive)
COC(=O)c1ccc(CNC(=O)COc2ccccc2Br)o1,93,108% (inactive),93% (inactive),100% (inactive),103% (inactive),15% (inactive),87.6,103,-3.33% (inactive),-10% (inactive)
CCc1nnc(NC(=O)NCN2C(=O)C3C4C=CC(C4)C3C2=O)s1 (stereo not given),123,85.5% (inactive),123% (inactive),84.4% (inactive),95.5% (inactive),1.7% (inactive),93.8,95.5,-6.44% (inactive),-5.24% (inactive)
O=C(CCc1ccccc1)Nc1ccncc1,110,119% (inactive),110% (inactive),103% (inactive),97.8% (inactive),5.17% (inactive),92.6,97.8,0.65% (inactive),-5.33% (inactive)
CCOC(=O)C1=C(c2ccccc2)N2CCN=C2S1,94.5,100% (inactive),94.5% (inactive),100% (inactive),94.8% (inactive),5.97% (inactive),88.8,94.8,-0.93% (inactive),-9.68% (inactive)
CC(C)C(NC(=O)OCc1ccccc1)C(=O)OCC(=O)NCc1ccco1 (stereo not given),100,108% (inactive),100% (inactive),86.2% (inactive),85.3% (inactive),7.68% (inactive),77.6,85.3,-1.18% (inactive),-11.3% (inactive)
COc1ccc(C)cc1S(=O)(=O)N(CC(=O)O)c1ccccc1,118,114% (inactive),118% (inactive),106% (inactive),86.1% (inactive),-11.2% (inactive),97.2,86.1,-2.84% (inactive),4.75% (inactive)
CCOC(=O)c1c(N)sc(C(=O)N2CCOCC2)c1C,127,115% (inactive),127% (inactive),103% (inactive),98.9% (inactive),1.31% (inactive),97.6,98.9,-7.07% (inactive),-1.75% (inactive)
CCOC(=O)CSc1nnc(-c2ccc(S(=O)(=O)N3CCOCC3)cc2)n1-c1ccccc1,93,83.5% (inactive),93% (inactive),94.4% (inactive),105% (inactive),17.4% (inactive),87.7,105,-1.97% (inactive),1.43% (inactive)
Cc1ccc2cc3cc(C(=O)NCCN4CCOCC4)oc3nc2c1,99,79.5% (inactive),99% (inactive),86% (inactive),96.6% (inactive),9.98% (inactive),86.6,96.6,-5.13% (inactive),8.67% (inactive)
Cc1noc(NS(=O)(=O)c2ccc(N3C(=O)c4ccccc4C3=O)cc2)c1C,116,98% (inactive),116% (inactive),99.1% (inactive),107% (inactive),0.49% (inactive),106,107,-3.47% (inactive),2.58% (inactive)
CCOC(=O)c1cc(CC)sc1NC(=O)CCC(=O)O,121,93% (inactive),121% (inactive),96% (inactive),93.8% (inactive),2.2% (inactive),91.6,93.8,-6.13% (inactive),0.32% (inactive)
O=C(CCC(=O)OCCCC(F)(F)C(F)(F)F)NC1CCCCC1,123,112% (inactive),123% (inactive),112% (inactive),95.3% (inactive),3.4% (inactive),91.9,95.3,-5.47% (inactive),-3.23% (inactive)
Nc1cc(-c2ccccc2)ccc1O,100,70.5% (inactive),100% (inactive),86.3% (inactive),73% (inactive),12% (inactive),60.9,73,-7.16% (inactive),8.33% (inactive)
CCSc1nncn1/N=C/c1ccc(OC)c(OC)c1,84,124% (inactive),84% (inactive),91.8% (inactive),91.6% (inactive),-3.4% (inactive),95,91.6,-0.9% (inactive),-7.5% (inactive)
COc1cccc(CNC(=O)C2CCN(c3cnccn3)CC2)c1,87.5,118% (inactive),87.5% (inactive),88.4% (inactive),96.2% (inactive),8.93% (inactive),87.3,96.2,-4.67% (inactive),16.8% (inactive)
CCN(CC)CCN1C(=O)C(=O)/C(=C(/O)c2c(C)[nH]c(C(=O)OC)c2C)C1c1ccco1 (stereo not given),88,105% (inactive),88% (inactive),107% (inactive),93.4% (inactive),-3.21% (inactive),96.6,93.4,-4.8% (inactive),-0.16% (inactive)
CCOc1ccccc1NC(=O)N1C2CCCC1CC(NC(=O)C1CC1)C2 (stereo not given),102,95% (inactive),102% (inactive),107% (inactive),96.8% (inactive),6.77% (inactive),90,96.8,-6% (inactive),2.58% (inactive)
Cc1nc2ccc(NC(=O)N3CCC(c4ccccc4)C3)cc2nc1C (stereo not given),101,93.5% (inactive),101% (inactive),57.7% (inactive),74.8% (inactive),9.41% (inactive),65.4,74.8,-4.21% (inactive),-1.43% (inactive)
CCOc1cc(N2CCOCC2)c(OCC)cc1NC(=O)CSc1cccc[n+]1[O-],128,93% (inactive),128% (inactive),94% (inactive),86.8% (inactive),1.93% (inactive),84.8,86.8,-5.26% (inactive),-4% (inactive)
COC(=O)CSc1nc(C)c(C(C)=O)cc1C#N,92,90.5% (inactive),92% (inactive),111% (inactive),90.1% (inactive),9.68% (inactive),80.4,90.1,-0.93% (inactive),-0.65% (inactive)
COc1c(Br)cc2c(C)c(C(=O)O)oc2c1Br,104,102% (inactive),104% (inactive),84.2% (inactive),94.2% (inactive),4.95% (inactive),89.3,94.2,1.82% (inactive),-4.59% (inactive)
COC(=O)CN(c1ccc(C)c(Cl)c1)S(C)(=O)=O,108,100% (inactive),108% (inactive),99.5% (inactive),101% (inactive),10.7% (inactive),90.5,101,-2.27% (inactive),-0.81% (inactive)
